# Results taken from ChEMBL document CHEMBL1149123, “Antineoplastic agents. 499. Synthesis of hystatin 2 and related 1H-benzo[de][1,6]-naphthyridinium salts from aaptamine” (J Med Chem, 2004).
# pIC50: −log10 of the molar value. Activity calls are given as the source filed them. The rule behind the calls is not given here.
# Columns and labels:
# NCI-H460 = assay: Inhibition of lung NCI-H460 cell proliferation; type: functional; settings: Homo sapiens, read-out: ED50 (the source's name)
# MCF7 = assay: Inhibition of breast MCF-7 cell proliferation; type: functional; settings: Homo sapiens, read-out: ED50 (the source's name)
# SF-268 = assay: Inhibition of CNS SF-268 cell proliferation; type: functional; settings: Homo sapiens, read-out: ED50 (the source's name)
# DU-145 = assay: Inhibition of prostate DU-145 cell proliferation; type: functional; settings: Homo sapiens, read-out: ED50 (the source's name)
# KM-20L2 = assay: Inhibition of colon KM20L2 cell proliferation; type: functional; settings: Homo sapiens, read-out: ED50 (the source's name)
# [1] = molecular target: Protein kinase C alpha type (Homo sapiens) (UniProt P17252); assay: Inhibition of PKC alpha at […]; settings: concentration not given here
# Outline: (§1)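 PKC alpha ligand binding, measured as inhibition of [20-³H]phorbol 12,13-dibutyrate binding at a single compound concentration of […]. Triplicate measurements in single or triplicate experiments, depending on compound. Reported as percent inhibition, mean ± SEM.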
# BXPC-3 = assay: Inhibition of pancreatic BXPC-3 cell proliferation; type: functional; settings: Homo sapiens, read-out: ED50 (the source's name)
# P388 = assay: Inhibition of murine leukemia P388 cell proliferation; type: functional; settings: Mus musculus, read-out: ED50 (the source's name)
# Escherichia coli = assay: Antimicrobial activity against Escherichia coli; No inhibition at 64 ug/mL; type: functional
# [2] = molecular target: Protein kinase C alpha type (Homo sapiens) (UniProt P17252); assay: Displacement of [20-3H]-phorbol 12,13-dibutyrate from protein kinase C alpha at […]; settings: concentration not given here; outline: as §1
# Neisseria gonorrhoeae [3] = assay: Antimicrobial activity against Neisseria gonorrhoeae; type: functional
# Cryptococcus neoformans = assay: Antimicrobial activity against Cryptococcus neoformans; No inhibition at 64 ug/mL; type: functional, organism-based
# Enterobacter cloacae = assay: Antimicrobial activity against Enterobacter cloacae; No inhibition at 64 ug/mL; type: functional, organism-based
# Enterococcus faecalis = assay: Antimicrobial activity against Enterococcus faecali; No inhibition at 64 ug/mL; type: functional
# [4] = test system: Stenotrophomonas maltophilia; assay: Antimicrobial activity against Stenotrophomonas maltophilia; No inhibition at 64 ug/mL; type: functional, organism-based
# Staphylococcus aureus = assay: Antimicrobial activity against Staphylococcus aureus; No inhibition at 64 ug/mL; type: functional, organism-based
# Candida albicans = assay: Antimicrobial activity against Candida albicans; No inhibition at 64 ug/mL; type: functional, organism-based
# Micrococcus luteus [5] = assay: Antimicrobial activity against Micrococcus luteus; type: functional
# Streptococcus pneumoniae [6] = assay: Antimicrobial activity against Streptococcus pneumoniae; type: functional
# Micrococcus luteus [7] = assay: Antimicrobial activity against Micrococcus luteus; No inhibition at 64 ug/mL; type: functional, organism-based
# Streptococcus pneumoniae [8] = assay: Antimicrobial activity against Streptococcus pneumoniae; No inhibition at 64 ug/mL; type: functional
# [9] = Effect on tubulin assembly was determined; type: functional
# Outline: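 Tubulin assembly tested in vitro, top concentration […].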
# Neisseria gonorrhoeae [10] = assay: Antimicrobial activity against Neisseria gonorrhoeae; No inhibition at 64 ug/mL; type: functional
# Micrococcus luteus [11] = assay: Antimicrobial activity against Micrococcus luteus; 8-16; type: functional
# [12] = molecular target: Protein kinase C alpha type (Homo sapiens) (UniProt P17252); assay: Inhibition of PKC alpha
# Outline: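 Competition with [20-³H]phorbol 12,13-dibutyrate binding to PKC alpha. Full dose–response curves of binding inhibition were determined.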
# Micrococcus luteus [13] = assay: Antimicrobial activity against Micrococcus luteus; 0.5-2; type: functional
# [14] = test system: Mycobacterium tuberculosis; assay: Antimicrobial activity against Mycobacterium tuberculosis at 6.25 ug/mL; type: functional
SMILES,EC50 (NCI-H460) [µg/mL],EC50 (MCF7) [µg/mL],EC50 (SF-268) [µg/mL],EC50 (DU-145) [µg/mL],EC50 (KM-20L2) [µg/mL],inhibition [1] [%],EC50 (BXPC-3) [µg/mL],EC50 (P388) [µg/mL],Activity (Escherichia coli),inhibition [2] [%],Activity (Neisseria gonorrhoeae [3]) [µg/mL],Activity (Cryptococcus neoformans),Activity (Enterobacter cloacae),Activity (Enterococcus faecalis),Activity [4],Activity (Staphylococcus aureus),Activity (Candida albicans),Activity (Streptococcus pneumoniae [8]),also measured
COc1cc2c3c(ccnc3c1OC)N(C)C=C2,> 10,> 10,> 10,> 10,> 10,< 6,> 10,> 10,–,–,–,–,–,–,–,–,–,–,–
COc1ccc(CN2C=Cc3cc(OC)c(OC)c4nccc2c34)cc1.Cl,5.1,8,8.2,3.1,3.9,< 6,4.2,2.19,inactive,9.2,64,inactive,inactive,inactive,inactive,inactive,inactive,–,Activity (Micrococcus luteus [5]): 64 µg/mL; Activity (Streptococcus pneumoniae [6]): 64 µg/mL
COc1cc(CN2C=Cc3cc(OC)c(OC)c4nccc2c34)cc(OC)c1OC.Cl,> 10,> 10,> 10,> 10,3.4,< 6,> 10,4.64,inactive,–,64,inactive,inactive,inactive,inactive,inactive,inactive,inactive,Activity (Micrococcus luteus [7]): inactive
COc1cc2c3c(cc[n+](C)c3c1OC)N(C)C=C2.[I-],> 10,4.9,0.69,3.5,6.1,< 6,7.1,3.89,–,–,–,–,–,–,–,–,–,–,–
COc1cc2ccnc3c2c(c1O)N(C)C=C3 [ISOAAPTAMINE],–,–,–,–,–,–,–,–,–,–,–,–,–,–,–,–,–,–,pIC50 [9]: 4.51
COc1ccc(C[n+]2ccc3c4c(cc(OC)c(OC)c42)C=CN3Cc2cc(OC)c(OC)c(OC)c2)cc1O.[Br-],> 10,> 10,> 10,> 10,> 10,43.2,> 10,> 10,inactive,16,–,inactive,inactive,inactive,inactive,inactive,inactive,inactive,Activity (Neisseria gonorrhoeae [10]): inactive; Activity (Micrococcus luteus [11]): 16 µg/mL
COc1cc2c3c(ccnc3c1OC)N(Cc1ccccc1)C=C2.Cl,4.9,> 10,> 10,4.4,2.2,< 6,4.3,1.64,inactive,6.4,64,inactive,inactive,inactive,inactive,inactive,inactive,–,Activity (Micrococcus luteus [7]): inactive; Activity (Streptococcus pneumoniae [6]): 64 µg/mL
COc1cc2c3c(cc[n+](Cc4ccccc4)c3c1OC)N(Cc1ccccc1)C=C2.[Cl-],0.26,0.27,0.064,0.036,0.055,71.1,0.061,0.234,8 µg/mL,11.8,–,inactive,inactive,32 µg/mL,inactive,inactive,inactive,32 µg/mL,ID50 [12]: 20.8 µM; Activity (Neisseria gonorrhoeae [10]): 0.25 µg/mL; Activity (Micrococcus luteus [13]): 2 µg/mL; inhibition at 6.25 µg/mL [14]: 98%
